Results published in ChEMBL document CHEMBL1938354 (Eur J Med Chem, 2012).
Calls of active or inactive are those of the source. The rule behind the calls is not given here.

How the values were obtained:
[1] = target: Aldo-keto reductase family 1 member B1 (Homo sapiens, UniProt P15121); assay: Inhibition of human recombinant N-terminus His6-tagged AKR1B1 expressed in Escherichia coli BL21 DE3 assessed as pyridine-3-aldehyde reduction by spectrometric analysis
[2] = target: T1, Aldo-keto reductase family 1 member B10 (Homo sapiens, UniProt O60218); assay: Inhibition of human recombinant N-terminus His6-tagged AKR1B10 expressed in Escherichia coli BL21 DE3 assessed as pyridine-3-aldehyde reduction by spectrometric analysis
Method in brief: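 Purified recombinant 6-His AKR1B10 was assayed at 25 °C in 0.1 M potassium phosphate, pH 7.4, with 0.1 mM NADPH and 0.2 mM pyridine-3-aldehyde. Reductase rate was followed as NADPH absorbance change at 340 nm. IC50 is the mean of at least three determinations.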
Target sequence in this assay (O60218 whole entry): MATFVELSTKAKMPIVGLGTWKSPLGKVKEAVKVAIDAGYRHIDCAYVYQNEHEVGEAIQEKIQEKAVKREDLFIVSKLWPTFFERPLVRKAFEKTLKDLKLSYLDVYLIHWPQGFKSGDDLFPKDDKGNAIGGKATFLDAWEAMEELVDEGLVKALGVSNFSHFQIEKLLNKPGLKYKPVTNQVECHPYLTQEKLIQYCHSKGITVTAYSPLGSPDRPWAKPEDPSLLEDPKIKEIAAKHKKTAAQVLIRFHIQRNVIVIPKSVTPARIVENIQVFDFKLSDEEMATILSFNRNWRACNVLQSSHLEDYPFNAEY

Homo sapiens = species: Homo sapiens; assay: Selectivity ratio of IC50 for human recombinant N-terminus His6-tagged AKR1B1 to IC50 for human recombinant N-terminus His6-tagged AKR1B10
Method in brief: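 IC50 values for purified recombinant AKR1B1 and AKR1B10 were each determined at 25 °C in 0.1 M potassium phosphate, pH 7.4, with 0.1 mM NADPH and 0.2 mM pyridine-3-aldehyde, by NADPH absorbance at 340 nm. Each IC50 is the mean of at least three determinations. The ratio is AKR1B1 IC50 over AKR1B10 IC50.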

[3] = target: T1, Aldo-keto reductase family 1 member B10; assay: Competitive inhibition at human recombinant N-terminus His6-tagged AKR1B10 expressed in Escherichia coli BL21 DE3 assessed as inhibition of NADP+ linked geraniol oxidation by fluorescence analysis
Target sequence in this assay (O60218 whole entry): as above

HeLa [4] = assay: Cytotoxicity against human HeLa cells after 24 hrs by trypan blue dye exclusion assay; type: functional; details: read-out: LD50 (the source's name)
U-937 [5] = assay: Growth inhibition of human U937 cells at 0.2 uM by trypan blue dye exclusion assay; type: functional, cell-based
HeLa [6] = assay: Growth inhibition of human HeLa cells at 0.2 uM by trypan blue dye exclusion assay; type: functional, cell-based
U-937 [7] = assay: Growth inhibition of AKR1B10-overexpressing human U937 cells at 1 uM by trypan blue dye exclusion assay; type: functional, cell-based
Method in brief: (§1)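 U937 cells were transiently transfected with pGW1 plasmid carrying AKR1B10 cDNA and resuspended in fresh growth medium. They were seeded at 5 × 10⁴ cells/ml and treated with inhibitor for 0, 24, 48 and 72 h. Viable cells were counted by trypan blue exclusion.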

[8] = target: Aldo-keto reductase family 1 member B10 (Homo sapiens, UniProt O60218, S304A); assay: Competitive inhibition at human recombinant N-terminus His6-tagged AKR1B10 Ser304Ala mutant expressed in Escherichia coli BL21 DE3 assessed as inhibition of NADP+ linked geraniol oxidation by fluorescence analysis
Sequence of Aldo-keto reductase family 1 member B10 (Homo sapiens, UniProt O60218, S304A) (O60218 whole entry S304A): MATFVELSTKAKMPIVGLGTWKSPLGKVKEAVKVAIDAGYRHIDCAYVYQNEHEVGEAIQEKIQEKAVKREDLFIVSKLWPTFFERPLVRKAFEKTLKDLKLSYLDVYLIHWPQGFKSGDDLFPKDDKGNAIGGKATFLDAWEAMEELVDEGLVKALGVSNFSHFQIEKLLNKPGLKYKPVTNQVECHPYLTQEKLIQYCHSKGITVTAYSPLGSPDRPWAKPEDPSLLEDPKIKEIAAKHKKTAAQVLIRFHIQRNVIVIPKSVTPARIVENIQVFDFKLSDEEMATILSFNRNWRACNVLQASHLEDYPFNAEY

[9] = target: Aldo-keto reductase family 1 member B10 (Homo sapiens, UniProt O60218, V301L); assay: Competitive inhibition at human recombinant N-terminus His6-tagged AKR1B10 Val301Leu mutant expressed in Escherichia coli BL21 DE3 assessed as inhibition of NADP+ linked geraniol oxidation by fluorescence analysis
Sequence of Aldo-keto reductase family 1 member B10 (Homo sapiens, UniProt O60218, V301L) (O60218 whole entry V301L): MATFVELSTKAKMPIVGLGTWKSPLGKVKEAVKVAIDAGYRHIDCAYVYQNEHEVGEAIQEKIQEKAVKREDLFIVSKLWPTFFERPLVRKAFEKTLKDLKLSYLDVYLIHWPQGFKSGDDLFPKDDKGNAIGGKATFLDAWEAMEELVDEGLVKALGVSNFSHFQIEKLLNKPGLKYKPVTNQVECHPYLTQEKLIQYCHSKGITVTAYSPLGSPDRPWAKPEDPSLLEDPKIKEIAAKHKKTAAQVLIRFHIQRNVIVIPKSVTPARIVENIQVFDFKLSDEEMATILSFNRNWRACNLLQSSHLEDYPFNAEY

[10] = target: T2, Aldo-keto reductase family 1 member A1 (Homo sapiens) (UniProt P14550); assay: Inhibition of human AKR1A1 at 30 uM
T2 sequence (whole entry): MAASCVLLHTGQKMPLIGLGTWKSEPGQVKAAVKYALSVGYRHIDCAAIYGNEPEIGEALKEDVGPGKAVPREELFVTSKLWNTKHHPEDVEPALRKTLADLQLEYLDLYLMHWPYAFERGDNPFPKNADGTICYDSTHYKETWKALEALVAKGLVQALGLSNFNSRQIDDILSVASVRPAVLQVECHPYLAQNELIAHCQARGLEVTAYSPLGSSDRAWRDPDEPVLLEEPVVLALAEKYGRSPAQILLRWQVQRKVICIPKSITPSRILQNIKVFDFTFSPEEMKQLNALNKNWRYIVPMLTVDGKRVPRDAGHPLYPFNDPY

[11] = target: T1, Aldo-keto reductase family 1 member B10; assay: Inhibition of AKR1B10-mediated farnesal metabolism in human HeLa cells preincubated for 2 hrs measured after 6 hrs following [1-14C]farnesol addition; type: cell-based
Method in brief: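 HeLa cells were transfected with pGW1-AKR1B10 and pretreated with inhibitor at a range of concentrations for 2 h. They were then incubated with [1-¹⁴C]farnesol for 6 h, and reduction of the resulting farnesal was analysed. Percent inhibition is the mean of duplicate experiments.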
Target sequence in this assay (O60218 whole entry): as the sequence (O60218 whole entry) above

[12] = target: Aldo-keto reductase family 1 member B10 (Homo sapiens, UniProt O60218, F123A); assay: Competitive inhibition at human recombinant N-terminus His6-tagged AKR1B10 Phe123Ala mutant expressed in Escherichia coli BL21 DE3 assessed as inhibition of NADP+ linked geraniol oxidation by fluorescence analysis
Sequence of Aldo-keto reductase family 1 member B10 (Homo sapiens, UniProt O60218, F123A) (O60218 whole entry F123A): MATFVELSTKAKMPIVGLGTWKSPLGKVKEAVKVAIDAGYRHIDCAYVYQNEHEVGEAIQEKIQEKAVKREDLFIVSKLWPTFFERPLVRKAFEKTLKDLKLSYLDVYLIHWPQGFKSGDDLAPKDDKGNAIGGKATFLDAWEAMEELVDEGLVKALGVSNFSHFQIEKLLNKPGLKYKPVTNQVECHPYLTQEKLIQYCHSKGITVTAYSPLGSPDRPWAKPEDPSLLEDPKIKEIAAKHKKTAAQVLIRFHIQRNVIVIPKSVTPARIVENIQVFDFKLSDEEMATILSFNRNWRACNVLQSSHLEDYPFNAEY
Method in brief: (§2)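 Recombinant wild-type or mutant AKR1B10 with N-terminal 6-His tag was expressed in E. coli BL21(DE3) pLysS and purified to homogeneity. The Phe123Ala mutant was made by site-directed mutagenesis. Kinetics used NADP+-linked geraniol oxidation, read by NADPH fluorescence (ex 340/em 455 nm) at 25 °C. Five substrate concentrations (0.5–5 × Km) were run with saturating coenzyme. Ki is the mean of at least three determinations.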

[13] = target: Aldo-keto reductase family 1 member B10 (Homo sapiens, UniProt O60218, W220Y); assay: Competitive inhibition at human recombinant N-terminus His6-tagged AKR1B10 Trp220Tyr mutant expressed in Escherichia coli BL21 DE3 assessed as inhibition of NADP+ linked geraniol oxidation by fluorescence analysis
Sequence of Aldo-keto reductase family 1 member B10 (Homo sapiens, UniProt O60218, W220Y) (O60218 whole entry W220Y): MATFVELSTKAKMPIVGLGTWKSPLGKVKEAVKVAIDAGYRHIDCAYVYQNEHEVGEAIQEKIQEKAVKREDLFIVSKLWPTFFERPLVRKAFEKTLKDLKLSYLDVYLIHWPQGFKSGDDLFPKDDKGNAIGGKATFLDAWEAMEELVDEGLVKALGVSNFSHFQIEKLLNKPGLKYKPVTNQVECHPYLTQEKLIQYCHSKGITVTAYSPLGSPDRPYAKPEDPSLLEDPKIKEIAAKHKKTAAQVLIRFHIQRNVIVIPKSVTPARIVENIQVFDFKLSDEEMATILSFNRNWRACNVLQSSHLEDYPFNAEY

U-937 [14] = assay: Growth inhibition of AKR1B10-overexpressing human U937 cells at 0.2 uM by trypan blue dye exclusion assay; type: functional, cell-based; method in brief: as §1
[15] = target: Aldo-keto reductase family 1 member B10 (Homo sapiens, UniProt O60218, Q114T); assay: Competitive inhibition at human recombinant N-terminus His6-tagged AKR1B10 Gln114Thr mutant expressed in Escherichia coli BL21 DE3 assessed as inhibition of NADP+ linked geraniol oxidation by fluorescence analysis
Sequence of Aldo-keto reductase family 1 member B10 (Homo sapiens, UniProt O60218, Q114T) (O60218 whole entry Q114T): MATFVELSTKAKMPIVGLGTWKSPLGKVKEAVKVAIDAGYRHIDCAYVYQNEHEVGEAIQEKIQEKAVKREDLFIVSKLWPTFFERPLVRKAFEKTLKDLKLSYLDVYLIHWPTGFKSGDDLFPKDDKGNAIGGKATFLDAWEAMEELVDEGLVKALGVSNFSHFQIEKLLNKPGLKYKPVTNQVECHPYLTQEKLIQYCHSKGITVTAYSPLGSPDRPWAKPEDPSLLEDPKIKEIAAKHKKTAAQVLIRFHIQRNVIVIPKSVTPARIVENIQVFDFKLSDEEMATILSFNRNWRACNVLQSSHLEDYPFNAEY

[16] = target: Aldo-keto reductase family 1 member B10 (Homo sapiens, UniProt O60218, Q303S/V301L); assay: Competitive inhibition at human recombinant N-terminus His6-tagged AKR1B10 Val301Leu/Gln303Ser double mutant expressed in Escherichia coli BL21 DE3 assessed as inhibition of NADP+ linked geraniol oxidation by fluorescence analysis
Sequence of Aldo-keto reductase family 1 member B10 (Homo sapiens, UniProt O60218, Q303S/V301L) (O60218 whole entry V301L/Q303S): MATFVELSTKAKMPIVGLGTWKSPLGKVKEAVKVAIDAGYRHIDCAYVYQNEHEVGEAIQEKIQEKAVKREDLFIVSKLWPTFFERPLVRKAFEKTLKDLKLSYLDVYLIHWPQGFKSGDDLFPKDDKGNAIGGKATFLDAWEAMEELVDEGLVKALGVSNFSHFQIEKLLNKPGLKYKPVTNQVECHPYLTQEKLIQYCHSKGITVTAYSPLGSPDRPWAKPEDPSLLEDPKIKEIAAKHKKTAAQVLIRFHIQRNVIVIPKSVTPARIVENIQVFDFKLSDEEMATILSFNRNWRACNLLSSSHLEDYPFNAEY

[17] = target: Aldo-keto reductase family 1 member B10 (Homo sapiens, UniProt O60218, Q303S); assay: Competitive inhibition at human recombinant N-terminus His6-tagged AKR1B10 Gln303Ser mutant expressed in Escherichia coli BL21 DE3 assessed as inhibition of NADP+ linked geraniol oxidation by fluorescence analysis
Sequence of Aldo-keto reductase family 1 member B10 (Homo sapiens, UniProt O60218, Q303S) (O60218 whole entry Q303S): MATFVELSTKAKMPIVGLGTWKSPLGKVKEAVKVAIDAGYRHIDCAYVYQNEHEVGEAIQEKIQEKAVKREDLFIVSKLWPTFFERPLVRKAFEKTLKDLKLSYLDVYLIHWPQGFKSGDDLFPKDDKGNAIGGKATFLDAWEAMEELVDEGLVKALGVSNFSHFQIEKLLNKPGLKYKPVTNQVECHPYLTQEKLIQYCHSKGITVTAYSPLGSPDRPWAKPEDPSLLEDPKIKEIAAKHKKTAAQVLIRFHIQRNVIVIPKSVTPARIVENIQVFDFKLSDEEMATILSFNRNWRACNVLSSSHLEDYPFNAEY

[18] = target: T1, Aldo-keto reductase family 1 member B10; assay: Competitive inhibition at human recombinant N-terminus His6-tagged AKR1B10 expressed in Escherichia coli BL21 DE3 assessed as inhibition of NADP+ linked geraniol oxidation by fluorescence analysis; method in brief: as §2
Target sequence in this assay (O60218 whole entry): as the sequence (O60218 whole entry) above

[19] = target: T1, Aldo-keto reductase family 1 member B10; details: HeLa, 0.2 uM
Target sequence in this assay (O60218 whole entry, looked up): as the sequence (O60218 whole entry) above

Row | IC50 [1] | IC50 [2] | Ratio IC50 (Homo sapiens) | SMILES | also measured
1 | 6.9 µM | 9 nM | 766 | COc1cc(O)ccc1/C=C/C(=O)OCCCc1ccccc1O | –
2 | – | 240 nM | – | O=C(/C=C/c1ccc(O)c(O)c1)O[C@@H]1[C@H](O)C[C@@](O)(C(=O)O)C[C@H]1OC(=O)/C=C/c1ccc(O)c(O)c1 (relative stereo) | –
3 | – | 7900 nM | – | O=C(/C=C/c1ccc(O)c(O)c1)O[C@@H]1C[C@](O)(C(=O)O)C[C@@H](O)[C@H]1O (relative stereo) [CHLOROGENIC ACID] | –
4 | 38 µM | 49000 nM | – | CC(C)=CCc1cc(/C=C/C(=O)O)ccc1O [DRUPANIN] | –
5 | 1.1 µM | 21 nM | 52 | O=C(/C=C/c1ccc(O)cc1)OCCCc1ccccc1 | –
6 | 7.3 µM | 13 nM | 562 | COc1cc(O)ccc1/C=C/C(=O)OCCc1cccc(O)c1 | –
7 | 6.1 µM | 920 nM | 7 | CC(C)OC(=O)/C=C/c1ccc(O)cc1 [ISOPROPYL 3-(4-HYDROXYPHENYL)ACRYLATE] | –
8 | 7.2 µM | 13 nM | 554 | COc1cc(O)ccc1/C=C/C(=O)OCCc1ccccc1 | –
9 | 2.2 µM | 69 nM | 31 | O=C(/C=C/c1ccc(O)cc1)OCCc1ccccc1 | –
10 | 41 µM | 3100 nM | 13 | O=C(/C=C/c1cccc(O)c1)OCCCc1ccccc1 | –
11 | 2.2 µM | 130 nM | 17 | O=C(/C=C/c1ccc(O)cc1)OCc1ccccc1 | –
12 | 76 µM | 63000 nM | – | O=C(O)/C=C/c1ccc(O)cc1 [COUMARIC ACID] | –
13 | 23 µM | 18000 nM | 1 | O=C(/C=C/c1ccccc1)OCCc1ccccc1 [PHENETHYL CINNAMATE] | –
14 | 11 µM | 23 nM | 478 | COc1cc(O)ccc1/C=C/C(=O)OCCCc1ccc(O)cc1 | –
15 | 0.4 µM | 210 nM | 2 | O=C(/C=C/c1ccc(O)c(O)c1)OCc1ccccc1 [BENZYL CAFFEATE] | –
16 | 23 µM | 53000 nM | – | CC(C)=CCc1cc(/C=C/C(=O)O)cc(CC=C(C)C)c1O [ARTEPILLIN] | –
17 | – | 90000 nM | – | O=C(O)/C=C/c1ccc(O)c(O)c1 [CAFFEIC ACID] | –
18 | 9.5 µM | 17 nM | 558 | COc1cc(O)ccc1/C=C/C(=O)OCCc1ccccc1O | –
19 | 0.088 µM | 130 nM | – | O=C(/C=C/c1ccc(O)c(O)c1)O[C@@H]1C[C@](O)(C(=O)O)C[C@@H](OC(=O)/C=C/c2ccc(O)c(O)c2)[C@H]1O (relative stereo) | –
20 | 11 µM | 16 nM | 688 | COc1cc(O)ccc1/C=C/C(=O)OCCCc1ccccc1 | –
21 | 3.2 µM | 14 nM | 229 | COc1cc(O)ccc1/C=C/C(=O)OCCc1ccc(O)cc1 | –
22 | 73 µM | 19000 nM | 4 | O=C(/C=C/c1cccc(O)c1)OCCc1ccccc1 | –

Row | SMILES | IC50 [1] | IC50 [2] | Ratio IC50 (Homo sapiens) | also measured
23 | O=C(/C=C/c1ccc(O)c(O)c1)OCCc1ccccc1 [CAFFEIC ACID PHENETHYL ESTER] | 0.57 µM | 80 nM | 7 | Ki [3]: 46 nM; CC50 (HeLa [4]): 56 µM; growth inhibition (GI) (U-937 [5]): inactive; growth inhibition (GI) (HeLa [6]): inactive; growth inhibition (GI) (U-937 [7]): Active
24 | COc1cc(O)ccc1/C=C/C(=O)OCCCc1cccc(O)c1 | 4.9 µM | 6.2 nM | 790 | Ki [8]: 3.5 nM; Ki [9]: 5.8 nM; inhibition [10]: inactive; CC50 (HeLa [4]): 36 µM; IC50 [11]: 300 nM; Ki [12]: 5.1 nM; growth inhibition (GI) (U-937 [5]): inactive; Ki [13]: 15 nM; growth inhibition (GI) (U-937 [14]): Active; Ki [15]: 7.6 nM; Ki [16]: 23 nM; Ki [17]: 7.1 nM; growth inhibition (GI) (HeLa [6]): inactive; Ki [18]: 2.6 nM; inhibition [19]: Active
